Results from different studies.
EGFR L858R: Epidermal growth factor receptor (EGFR, Homo sapiens, UniProt P00533, L858R)
EGFR T790M: Epidermal growth factor receptor (EGFR, Homo sapiens, UniProt P00533, T790M)
EGFR L858R/T790M: Epidermal growth factor receptor (EGFR, Homo sapiens, UniProt P00533, L858R/T790M)
EGFR del746-750: Epidermal growth factor receptor (EGFR, Homo sapiens, UniProt P00533, del746-750)
EGFR L861Q: Epidermal growth factor receptor (EGFR, Homo sapiens, UniProt P00533, L861Q)
EGFR del747-752/P753S: Epidermal growth factor receptor (EGFR, Homo sapiens, UniProt P00533, del747-752/P753S)
EGFR del752-759: Epidermal growth factor receptor (EGFR, Homo sapiens, UniProt P00533, del752-759)

target | effect on | method | concentration | remaining binding [%] | SMILES
EGFR L858R | binding |  | 1 µM | 100 | CN(c1nccc(-c2cnn3ncccc23)n1)C1CC1
EGFR T790M | binding |  | 10 µM | 77 | CN1CCN(c2ccc(Nc3nccc(-c4ccccc4)n3)cc2C(F)(F)F)CC1
EGFR L858R/T790M | binding | competition with immobilised ligand | 1 µM | 58 | O=C(c1ccc(Nc2nccc(-c3cc4ccccc4s3)n2)cc1)N1CCC(N2CCCC2)CC1
EGFR L858R | binding |  | 1 µM | 100 | C[C@H]1CCN(c2nccc(-c3cnn4ncccc34)n2)C1
EGFR del746-750 | binding | competition with immobilised ligand | 1 µM | 90 | CNC(=O)[C@@H]1CC[C@@H](n2c(-c3ccc4cnccc4c3)nc3ccc(C(=O)NCc4cccc(C(N)=O)c4)cc32)C1
EGFR del746-750 | binding | competition with immobilised ligand | 10 µM | 38 | c1cncc(-c2cccc(Nc3nccc(NC4CCCCC4)n3)c2)c1
EGFR L858R/T790M | binding | competition with immobilised ligand | 1 µM | 64 | O=C(c1ccc(Nc2ncc(Cl)c(-c3cc4ccccc4s3)n2)cc1)N1CCC(N2CCCC2)CC1
EGFR L861Q | cell-free assay | competition with immobilised ligand | 1 µM | 100 | CC(=O)c1c(NS(C)(=O)=O)c2cc(-c3ccc(Cl)cc3)c(-c3ccc(Cl)cc3Cl)nc2n(C)c1=O
EGFR del747-752/P753S | binding | competition with immobilised ligand | 1 µM | 98 | O=C(NCCCN1CCOCC1)c1ccc(Nc2ncc(Cl)c(-c3ccc(Cl)s3)n2)cc1
Epidermal growth factor receptor (EGFR, Homo sapiens, UniProt P00533, A750P/del747-749) | cell-free assay | competition with immobilised ligand | 1 µM | 96 | CNC(=O)Nc1ccc2c(c1)[C@@]1(CC2)OC(=O)N(CC(=O)N(Cc2ccc(F)cc2)[C@@H](C)C(F)(F)F)C1=O
EGFR L861Q | binding |  | 1 µM | 70 | Cc1cnn2ncc(-c3ccnc(N(C)C)n3)c2c1
EGFR T790M | cell-free assay | competition with immobilised ligand | 1 µM | 85 | O=C1CCc2cc(Nc3cc(OC4CCOCC4)c([N+](=O)[O-])cc3Cl)ccc2N1
Epidermal growth factor receptor (EGFR, Homo sapiens, UniProt P00533) | binding | competition with immobilised ligand | 10 µM | 100 | N#Cc1ccccc1CSc1nnc2c(n1)[nH]c1ccccc12
EGFR L861Q | cell-free assay | competition with immobilised ligand | 5 µM | 100 | COc1ncc2cc3ccccc3nc2c1C#N
EGFR L858R | binding |  | 1 µM | 84 | c1cnn2ncc(-c3ccnc(N4CCC45COC5)n3)c2c1
EGFR del747-752/P753S | cell-free assay | competition with immobilised ligand | 1 µM | 64 | CNC(=O)Nc1ccc2c(c1)CC[C@@]21OC(=O)N(CC(=O)N(Cc2ccc(F)cc2)[C@@H](C)C(F)(F)F)C1=O
EGFR del747-752/P753S | binding | competition with immobilised ligand | 1 µM | 100 | Cc1cnc(Nc2ccc(C(=O)N3CCC(N4CCCC4)CC3)cc2)nc1-c1cc2ccccc2s1
EGFR del752-759 | binding |  | 1 µM | 100 | F[C@@H]1CCN(c2nccc(-c3cnn4ncccc34)n2)C1
EGFR T790M | cell-free assay | competition with immobilised ligand | 1 µM | 100 | CCC(=N\O)/C(C)=C/c1ccc(F)cc1
EGFR del746-750 | binding | competition with immobilised ligand | 1 µM | 90 | COc1cnc(Nc2cccc(S(N)(=O)=O)c2)nc1N1CCN(c2ccccc2)CC1
EGFR del747-752/P753S | cell-free assay | competition with immobilised ligand | 0.1 µM | 69 | C[C@H](c1ccnc(Nc2nc3ccc(-c4cc(N(C)C)ncn4)cc3[nH]2)c1)N1CCN(C(=O)CC(F)(F)F)CC1
Epidermal growth factor receptor (EGFR, Homo sapiens, UniProt P00533, G719C) | binding |  | 1 µM | 100 | CN(C)c1nccc(-c2cnc3ncccn23)n1
EGFR del752-759 | cell-free assay | competition with immobilised ligand | 1 µM | 99 | Cc1nc(N2CC[C@@H](O)C2)ncc1-c1cc(C(F)(F)F)cc2[nH]ncc12
EGFR del746-750 | binding | competition with immobilised ligand | 1 µM | 100 | O=C(Nc1c[nH]nc1C(=O)NC1CCNCC1)c1cc(F)cc(F)c1
